The target of assay [1] is T1, Scm-like with four MBT domains protein 1 (Homo sapiens, UniProt Q9UHJ3).
T1 sequence (Q9UHJ3 whole entry): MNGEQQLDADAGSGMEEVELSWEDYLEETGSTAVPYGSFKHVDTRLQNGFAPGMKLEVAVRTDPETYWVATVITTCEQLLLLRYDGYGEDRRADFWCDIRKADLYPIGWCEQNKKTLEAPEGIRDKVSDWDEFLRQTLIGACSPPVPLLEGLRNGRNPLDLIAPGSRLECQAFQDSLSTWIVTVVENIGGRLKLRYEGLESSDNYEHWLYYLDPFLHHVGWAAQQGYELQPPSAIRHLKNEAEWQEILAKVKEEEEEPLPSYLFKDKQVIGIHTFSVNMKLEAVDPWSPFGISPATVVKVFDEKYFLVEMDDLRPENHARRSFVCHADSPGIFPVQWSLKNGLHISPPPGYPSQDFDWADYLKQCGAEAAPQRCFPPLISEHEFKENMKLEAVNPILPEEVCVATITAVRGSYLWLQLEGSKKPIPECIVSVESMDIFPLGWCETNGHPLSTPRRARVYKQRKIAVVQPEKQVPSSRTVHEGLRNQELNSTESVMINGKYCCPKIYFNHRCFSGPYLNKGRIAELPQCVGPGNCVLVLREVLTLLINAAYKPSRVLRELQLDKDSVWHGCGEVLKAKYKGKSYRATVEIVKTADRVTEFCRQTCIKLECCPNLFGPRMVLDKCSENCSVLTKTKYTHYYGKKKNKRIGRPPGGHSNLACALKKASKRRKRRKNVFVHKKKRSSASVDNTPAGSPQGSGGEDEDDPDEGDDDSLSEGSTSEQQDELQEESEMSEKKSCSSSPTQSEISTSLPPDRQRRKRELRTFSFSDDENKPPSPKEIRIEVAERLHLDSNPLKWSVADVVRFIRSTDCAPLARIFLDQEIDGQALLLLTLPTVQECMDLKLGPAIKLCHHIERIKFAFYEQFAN
Description: Inhibition of SFMBT1 (unknown origin) after 30 mins by AlphaScreen assay. The essentials:
(§1)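 AlphaScreen competition with histone peptide. Compounds in 3-fold, 10-point dilutions, top 10 or 30 μM; buffer 20 mM Tris pH 8.0, 25 mM NaCl, 2 mM DTT, 0.05% Tween-20. Protein-peptide mix 30 min RT, then streptavidin donor plus nickel-chelate acceptor beads (GST acceptor beads for GST-tagged PHF23, JARID1A) 30 min RT dark. […] Protein-free His6-biotin peptide counterscreen.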

The target of assay [2] is T2, Lethal(3)malignant brain tumor-like protein 4 (Homo sapiens, UniProt Q8NA19).
T2 sequence (Q8NA19 whole entry): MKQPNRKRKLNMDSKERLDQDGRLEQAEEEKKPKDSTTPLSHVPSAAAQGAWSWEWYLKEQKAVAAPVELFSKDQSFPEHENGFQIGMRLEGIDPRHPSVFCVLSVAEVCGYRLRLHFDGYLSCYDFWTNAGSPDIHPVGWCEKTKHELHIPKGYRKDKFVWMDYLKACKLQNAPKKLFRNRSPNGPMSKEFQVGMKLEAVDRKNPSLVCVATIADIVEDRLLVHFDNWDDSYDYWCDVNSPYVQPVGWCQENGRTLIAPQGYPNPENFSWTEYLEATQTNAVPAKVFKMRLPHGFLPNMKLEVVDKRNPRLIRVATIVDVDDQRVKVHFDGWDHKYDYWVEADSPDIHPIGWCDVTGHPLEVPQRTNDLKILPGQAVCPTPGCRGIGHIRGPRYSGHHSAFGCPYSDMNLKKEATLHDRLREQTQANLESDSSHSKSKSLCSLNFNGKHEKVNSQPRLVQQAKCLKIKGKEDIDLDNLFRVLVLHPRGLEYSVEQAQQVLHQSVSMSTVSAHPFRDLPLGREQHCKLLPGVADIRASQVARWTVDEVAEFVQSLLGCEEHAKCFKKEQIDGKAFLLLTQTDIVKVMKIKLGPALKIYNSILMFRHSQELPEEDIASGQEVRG
Description: Inhibition of L3MBTL4 (unknown origin) after 30 mins by AlphaScreen assay. A digest of the protocol: (§2)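 AlphaScreen competition with histone peptide. Compounds in 3-fold, 10-point dilutions, top 10 or 30 μM; buffer 20 mM Tris pH 8.0, 25 mM NaCl, 2 mM DTT, 0.05% Tween-20. Protein-peptide mix 30 min RT, then streptavidin donor plus nickel-chelate acceptor beads (GST acceptor beads for GST-tagged PHF23, JARID1A) 30 min RT dark. Protein-free His6-biotin peptide counterscreen.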

The target of assay [3] is T3, Lethal(3)malignant brain tumor-like protein 3 (Homo sapiens, UniProt Q96JM7).
T3 sequence (Q96JM7 whole entry): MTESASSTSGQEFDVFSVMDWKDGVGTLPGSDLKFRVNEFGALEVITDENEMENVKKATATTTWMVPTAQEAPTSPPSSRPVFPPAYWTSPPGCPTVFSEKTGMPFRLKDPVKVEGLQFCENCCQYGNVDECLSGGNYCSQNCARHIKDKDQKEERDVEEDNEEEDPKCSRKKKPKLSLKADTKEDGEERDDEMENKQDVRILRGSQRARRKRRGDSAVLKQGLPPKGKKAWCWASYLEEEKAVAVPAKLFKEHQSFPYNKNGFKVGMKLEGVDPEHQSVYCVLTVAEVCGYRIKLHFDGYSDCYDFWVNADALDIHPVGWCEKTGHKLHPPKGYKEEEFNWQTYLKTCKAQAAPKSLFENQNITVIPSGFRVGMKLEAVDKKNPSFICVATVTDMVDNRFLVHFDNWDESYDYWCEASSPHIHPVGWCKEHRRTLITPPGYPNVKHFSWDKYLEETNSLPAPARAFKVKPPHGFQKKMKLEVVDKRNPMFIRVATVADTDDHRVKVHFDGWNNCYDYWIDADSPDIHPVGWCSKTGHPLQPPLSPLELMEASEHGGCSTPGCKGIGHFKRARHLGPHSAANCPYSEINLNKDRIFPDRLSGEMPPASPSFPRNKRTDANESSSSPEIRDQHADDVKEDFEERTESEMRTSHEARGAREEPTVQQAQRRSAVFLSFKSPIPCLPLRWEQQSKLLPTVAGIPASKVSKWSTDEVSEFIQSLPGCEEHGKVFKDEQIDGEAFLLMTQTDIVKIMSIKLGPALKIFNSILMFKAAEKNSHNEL
Briefly: Inhibition of L3MBTL3 (unknown origin) using H4K20me2 as substrate after 30 mins by LNCE-TR-FRET assay.

Assay [4] concerns the target T3, Lethal(3)malignant brain tumor-like protein 3. Briefly: Inhibition of L3MBTL3 (unknown origin) after 30 mins by AlphaScreen assay. The essentials: as §2
The target of assay [5] is Lysine-specific demethylase 5A (Homo sapiens, UniProt P29375). Briefly: Inhibition of JARID1A (unknown origin) after 30 mins by AlphaScreen assay. A digest of the protocol: as §1
Chain of Lysine-specific demethylase 5A (P29375 whole entry): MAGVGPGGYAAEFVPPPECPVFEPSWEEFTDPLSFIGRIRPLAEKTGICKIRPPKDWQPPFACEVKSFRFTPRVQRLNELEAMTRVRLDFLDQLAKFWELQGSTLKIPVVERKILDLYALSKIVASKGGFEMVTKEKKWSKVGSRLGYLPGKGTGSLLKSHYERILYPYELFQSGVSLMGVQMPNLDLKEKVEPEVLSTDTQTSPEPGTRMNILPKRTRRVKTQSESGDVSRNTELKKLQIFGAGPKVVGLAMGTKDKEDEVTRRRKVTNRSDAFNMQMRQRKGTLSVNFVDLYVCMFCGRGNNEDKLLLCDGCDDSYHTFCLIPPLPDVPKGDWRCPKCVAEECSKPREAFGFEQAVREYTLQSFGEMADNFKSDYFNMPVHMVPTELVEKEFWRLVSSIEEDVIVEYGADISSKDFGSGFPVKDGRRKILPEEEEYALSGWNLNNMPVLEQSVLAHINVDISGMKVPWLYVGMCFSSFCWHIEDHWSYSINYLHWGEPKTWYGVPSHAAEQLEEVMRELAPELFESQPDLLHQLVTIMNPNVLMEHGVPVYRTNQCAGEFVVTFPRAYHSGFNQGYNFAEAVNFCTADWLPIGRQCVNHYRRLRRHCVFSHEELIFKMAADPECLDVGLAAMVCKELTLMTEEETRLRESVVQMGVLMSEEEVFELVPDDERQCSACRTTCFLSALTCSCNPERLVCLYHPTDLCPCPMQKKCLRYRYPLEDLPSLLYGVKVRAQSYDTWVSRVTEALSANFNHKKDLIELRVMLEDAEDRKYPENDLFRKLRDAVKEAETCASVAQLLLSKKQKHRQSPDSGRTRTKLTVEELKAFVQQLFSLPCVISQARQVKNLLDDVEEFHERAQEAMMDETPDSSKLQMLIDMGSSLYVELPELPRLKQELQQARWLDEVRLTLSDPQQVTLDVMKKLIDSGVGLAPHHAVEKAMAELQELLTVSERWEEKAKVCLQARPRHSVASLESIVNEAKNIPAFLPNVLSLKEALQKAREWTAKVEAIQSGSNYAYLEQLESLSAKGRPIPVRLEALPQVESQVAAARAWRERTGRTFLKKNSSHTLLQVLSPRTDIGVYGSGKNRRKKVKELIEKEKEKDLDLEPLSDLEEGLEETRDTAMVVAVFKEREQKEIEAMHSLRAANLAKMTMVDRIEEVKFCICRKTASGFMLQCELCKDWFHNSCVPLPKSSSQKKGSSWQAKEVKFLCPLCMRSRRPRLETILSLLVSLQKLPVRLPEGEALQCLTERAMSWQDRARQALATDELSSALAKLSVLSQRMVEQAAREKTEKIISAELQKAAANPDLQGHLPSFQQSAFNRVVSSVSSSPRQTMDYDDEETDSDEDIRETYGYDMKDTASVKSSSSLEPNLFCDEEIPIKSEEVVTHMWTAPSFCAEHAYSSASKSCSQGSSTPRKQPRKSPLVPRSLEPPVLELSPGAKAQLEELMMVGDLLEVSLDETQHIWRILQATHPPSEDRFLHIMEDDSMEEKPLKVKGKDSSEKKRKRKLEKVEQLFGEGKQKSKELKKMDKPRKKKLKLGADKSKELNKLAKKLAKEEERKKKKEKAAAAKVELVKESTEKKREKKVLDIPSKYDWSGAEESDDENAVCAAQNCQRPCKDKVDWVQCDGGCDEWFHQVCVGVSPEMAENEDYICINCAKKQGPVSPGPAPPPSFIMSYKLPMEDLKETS

Data on 21 molecules can be found in ChEMBL document CHEMBL2424619, “Small-molecule ligands of methyl-lysine binding proteins: optimization of selectivity for L3MBTL3” (J Med Chem, 2013).

Where only a bound is given, the exact number is not on record here.

For the molecule `O=C(c1ccc(C(=O)N2CCC(N3CCCC3)CC2)c([N+](=O)[O-])c1)N1CCC(N2CCCC2)CC1`, the 50% inhibitory concentration (IC50) in assay [1] was above 10 µM; in assay [2] it was above 10 µM; in assay [3] it was 0.088 µM; in assay [4], 0.16 µM; in assay [5] it was above 10 µM.

Regarding `O=C(c1ccc(C(=O)N2CCC(N3CCCC3)CC2)c(C(=O)N2CCC(N3CCCC3)CC2)c1)N1CCC(N2CCCC2)CC1`, the concentration for half-maximal inhibition (IC50) in assay [1] is above 10 µM; in assay [2] it was above 10 µM; in assay [3] it was 0.11 µM; in assay [4] it was 0.12 µM; in assay [5] it was above 10 µM.

With `CC(C1CCN(C(=O)c2ccc(C(=O)N3CCC(N4CCCC4)CC3)cc2)CC1)N1CCN(C)CC1` (stereo unspecified), the concentration for half-maximal inhibition (IC50) was above 10 µM in assay [1]; above 10 µM in assay [2]; 0.25 µM in assay [3]; 0.3 µM in assay [4]; above 10 µM in assay [5].

Take `O=C(c1ccc(C(=O)N2CC3(CCNC3)C2)cc1)N1CCC(N2CCCC2)CC1`: the half-maximal inhibitory concentration (IC50) is above 10 µM in assay [1]; above 10 µM in assay [2]; 2.7 µM in assay [3]; 3.6 µM in assay [4]; above 10 µM in assay [5].

`O=C(c1ccc(S(=O)(=O)N2CCC(N3CCCC3)CC2)cc1)N1CCC(N2CCCC2)CC1`: the IC50 in assay [1] was above 10 µM; in assay [2] it was above 10 µM; in assay [3], 0.097 µM; in assay [4] it was 0.099 µM; in assay [5], above 10 µM.

`O=C(c1ccc(C(=O)N2CC3CCC(C2)C3N2CCCC2)cc1)N1CCC(N2CCCC2)CC1` (stereo unspecified): the 50% inhibitory concentration (IC50) in assay [1] is above 10 µM; in assay [2], above 10 µM; in assay [3], 0.092 µM; in assay [4], 0.16 µM; in assay [5], above 10 µM.

For the molecule `O=C(c1ccc(C(=O)N2CCC(N3CCCC3)CC2)cc1)N1CCCC(N2CCCC2)CC1` (stereo unspecified), the half-maximal inhibitory concentration (IC50) is above 10 µM in assay [1]; above 10 µM in assay [2]; 0.074 µM in assay [3]; 0.096 µM in assay [4]; above 10 µM in assay [5].

With `O=C(c1ccc(C(=O)N2CCC(N3CCCC3)CC2)c(Oc2ccccc2)c1)N1CCC(N2CCCC2)CC1`, the 50% inhibitory concentration (IC50) in assay [1] was above 10 µM; in assay [2], above 10 µM; in assay [3], 0.053 µM; in assay [4], 0.058 µM; in assay [5], above 10 µM.

On to `O=C(c1ccc(N2CCC(N3CCCC3)CC2)cc1)N1CCC(N2CCCC2)CC1`, for which the concentration for half-maximal inhibition (IC50) is above 10 µM in assay [1]; 8.4 µM in assay [2]; 0.15 µM in assay [3]; 0.17 µM in assay [4]; above 10 µM in assay [5].

As for `Nc1cc(C(=O)N2CCC(N3CCCC3)CC2)ccc1C(=O)N1CCC(N2CCCC2)CC1`, the IC50 is above 10 µM in assay [1]; above 10 µM in assay [2]; 0.22 µM in assay [3]; 0.23 µM in assay [4]; above 10 µM in assay [5].

In the case of `O=C(c1cccc(C(=O)N2CCC(N3CCCC3)CC2)c1)N1CCC(N2CCCC2)CC1`, the concentration for half-maximal inhibition (IC50) in assay [1] is above 10 µM; in assay [2] it was above 10 µM; in assay [3] it was 0.29 µM; in assay [4] it was 0.36 µM; in assay [5] it was above 10 µM.

Consider `O=C(c1ccc(C(=O)N2CCC(N3CCC3)CC2)cc1)N1CCC(N2CCC2)CC1`, for which the concentration for half-maximal inhibition (IC50) in assay [1] is above 10 µM; in assay [2], above 10 µM; in assay [3], 0.35 µM; in assay [4] it was 0.4 µM; in assay [5], above 10 µM.

For the molecule `O=C(c1ccc(C(=O)N2CC3CCC(C2)C3N2CCCC2)cc1)N1CC2CCC(C1)C2N1CCCC1` (stereo unspecified), the concentration for half-maximal inhibition (IC50) in assay [1] is above 10 µM; in assay [2], above 10 µM; in assay [3], 0.28 µM; in assay [4], 0.4 µM; in assay [5], above 10 µM.

In the case of `CCN1Cc2ccc(NC(=O)c3ccc(C(=O)N4CCC(N5CCCC5)CC4)cc3)cc2C1`, the IC50 in assay [1] is above 10 µM; in assay [2] it was above 10 µM; in assay [3], 0.35 µM; in assay [4], 0.37 µM; in assay [5], above 10 µM.

For `CN1CCC(N2CCN(C(=O)c3ccc(C(=O)N4CCC(N5CCCC5)CC4)cc3)CC2)CC1`, the 50% inhibitory concentration (IC50) in assay [1] is above 10 µM; in assay [2], above 10 µM; in assay [3], 0.77 µM; in assay [4], 0.83 µM; in assay [5], above 10 µM.

For `CN1CCCC1C1CCN(C(=O)c2ccc(C(=O)N3CCC(C4CCCN4C)CC3)cc2)CC1` (stereo unspecified), the IC50 is above 10 µM in assay [1]; above 10 µM in assay [2]; 1.9 µM in assay [3]; 1.7 µM in assay [4]; above 10 µM in assay [5].

In the case of `O=C(c1ccc(C(=O)N2CCC(N3CCCC3)CC2)cc1)N1CCC(N2CCCCCC2)CC1`, the IC50 was above 10 µM in assay [1]; above 10 µM in assay [2]; 0.21 µM in assay [3]; 0.27 µM in assay [4]; above 10 µM in assay [5].

Regarding `O=C(c1ccc(C(=O)N2CCC(N3CCCC3)CC2)nc1)N1CCC(N2CCCC2)CC1`, the half-maximal inhibitory concentration (IC50) was above 10 µM in assay [1]; above 10 µM in assay [2]; 0.061 µM in assay [3]; 0.11 µM in assay [4]; above 10 µM in assay [5].

With `O=C(c1ccc(C(=O)N2CCC(N3CCCCC3)CC2)cc1)N1CCC(N2CCCCC2)CC1`, the IC50 in assay [1], in assay [2], in assay [3], in assay [4] and in assay [5] was above 10 µM in each case.

Consider `CCN1Cc2ccc(NC(=O)c3ccc(C(=O)N4CCC(C5CCCN5)CC4)cc3)cc2C1` (stereo unspecified), for which the concentration for half-maximal inhibition (IC50) in assay [1], in assay [2] and in assay [5] was above 10 µM each time.

On to `CCN1Cc2ccc(NC(=O)c3ccc(C(=O)N4CCC(C5CCCN5)CC4)c(Nc4ccccc4)c3)cc2C1` (stereo unspecified), for which the IC50 in assay [1], in assay [2] and in assay [5] was above 10 µM in each case.
